Data: ChEMBL document CHEMBL3580630, “Design and Synthesis of a Screening Library Using the Natural Product Scaffold 3-Chloro-4-hydroxyphenylacetic Acid” (2015)
Calls of active or inactive are those of the source. The rule behind the calls is not given here.

Assays:
[1] = test system: LNCaP; assay: Cytotoxicity against human LNCAP cells assessed as inhibition of cell proliferation at 10 uM after 72 hrs by Alamar blue assay relative to control; assay type: functional
[2] = test system: Trypanosoma brucei brucei; assay: Antiparasitic activity against bloodstream form of Trypanosoma brucei brucei 427 assessed as inhibition of parasite replication at 10 uM after 72 hrs by resazurin assay relative to control; assay type: functional; conditions: Trypanosoma brucei, 427, 72 h
[3] = test system: Plasmodium falciparum; assay: Antiparasitic activity against asexual intraerythrocytic stage of Plasmodium falciparum 3D7 assessed as inhibition of parasite replication at 10 uM after 72 hrs by DAPI staining-based microscopic analysis relative to control; assay type: functional; conditions: 3D7, 72 h
[4] = test system: PC-3; assay: Antilipogenic activity in human PC3 cells assessed as reduction of cellular phospholipid level at 10 uM after 48 hrs by nile red staining-based fluorescence microscopic analysis relative to control; assay type: functional, cell-based
How it was run: (§1)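 Cells were grown 72 h in phenol-red-free RPMI-1640 with 5% CSS, then exposed 48 h to 10 µM compound in 0.3% DMSO. Controls were DMSO alone (negative) and TOFA (positive). Cells were fixed in 4% paraformaldehyde for 20 min on ice, then stained 20 min at room temperature in the dark with 1.0 µg/mL DAPI and 0.25 µg/mL Nile Red in PBS. Imaging was at 10×. Neutral lipids were read in the Cy3 channel and phospholipids in Cy5, as mean fluorescence intensity per cell (~1500 cells/treatment). Statistics used one-way ANOVA with Dunnett's test.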

[5] = test system: LNCaP; assay: Antilipogenic activity in human LNCAP cells assessed as reduction of cellular neutral lipid level at 10 uM after 48 hrs by nile red staining-based fluorescence microscopic analysis relative to control; assay type: functional, cell-based; how it was run: as §1
[6] = test system: PC-3; assay: Antilipogenic activity in human PC3 cells assessed as reduction of cellular neutral lipid level at 10 uM after 48 hrs by nile red staining-based fluorescence microscopic analysis relative to control; assay type: functional, cell-based; how it was run: as §1
[7] = test system: LNCaP; assay: Antilipogenic activity in human LNCAP cells assessed as reduction of cellular phospholipid level at 10 uM after 48 hrs by nile red staining-based fluorescence microscopic analysis relative to control; assay type: functional, cell-based; how it was run: as §1

SMILES | inhibition at 10 µM [1] [%] | inhibition at 10 µM [2] [%] | inhibition at 10 µM [3] [%] | Activity [4] | Activity [5] | Activity [6] | Activity [7]
O=C(Cc1ccc(O)c(Cl)c1)NCCc1ccccn1 | > 50 | > 50 | > 50 | – | – | – | –
CC(C)CCNC(=O)Cc1ccc(O)c(Cl)c1 | > 50 | > 50 | > 50 | – | – | – | –
CCN(CC)CCCNC(=O)Cc1ccc(O)c(Cl)c1 | > 50 | > 50 | > 50 | – | – | – | –
O=C(Cc1ccc(O)c(Cl)c1)NCCc1ccc(F)cc1 | > 50 | > 50 | > 50 | – | – | – | –
CCN(CC)CCNC(=O)Cc1ccc(O)c(Cl)c1 | > 50 | > 50 | > 50 | – | – | – | –
O=C(Cc1ccc(O)c(Cl)c1)NCCN1CCOCC1 | > 50 | > 50 | > 50 | – | – | – | –
O=C(Cc1ccc(O)c(Cl)c1)NCCc1ccc(Br)cc1 | > 50 | > 50 | > 50 | – | – | – | –
O=C(O)Cc1ccc(O)c(Cl)c1 | > 50 | > 50 | > 50 | – | – | – | –
O=C(Cc1ccc(O)c(Cl)c1)NCc1ccc(F)cc1 | > 50 | > 50 | > 50 | Active | Active | Active | Active
CCCCCCCCCCCCCCOc1ccc(C(=O)O)o1 | – | – | – | inactive | Active | Active | inactive
O=C(Cc1ccc(O)c(Cl)c1)NCCN1CCNCC1 | > 50 | > 50 | > 50 | – | – | – | –
O=C(Cc1ccc(O)c(Cl)c1)NCCc1ccccc1 | > 50 | > 50 | > 50 | – | – | – | –
CN(C)CCCNC(=O)Cc1ccc(O)c(Cl)c1 | > 50 | > 50 | > 50 | – | – | – | –
CN(C)CCNC(=O)Cc1ccc(O)c(Cl)c1 | > 50 | > 50 | > 50 | – | – | – | –
O=C(Cc1ccc(O)c(Cl)c1)NCc1ccccc1F | > 50 | > 50 | > 50 | Active | Active | Active | Active
O=C(Cc1ccc(O)c(Cl)c1)NCc1ccccc1 | > 50 | > 50 | > 50 | – | – | – | –
O=C(Cc1ccc(O)c(Cl)c1)NCCc1ccccc1F | > 50 | > 50 | > 50 | – | – | – | –
O=C(Cc1ccc(O)c(Cl)c1)NCc1ccc(Cl)cc1 | > 50 | > 50 | > 50 | – | – | – | –
O=C(Cc1ccc(O)c(Cl)c1)NCc1ccc(Br)cc1 | > 50 | > 50 | > 50 | – | – | – | –
O=C(Cc1ccc(O)c(Cl)c1)NCCc1cccc(F)c1 | > 50 | > 50 | > 50 | – | – | – | –
O=C(Cc1ccc(O)c(Cl)c1)NCCc1ccc(Cl)cc1 | > 50 | > 50 | > 50 | – | – | – | –
O=C(Cc1ccc(O)c(Cl)c1)NCc1cccc(F)c1 | > 50 | > 50 | > 50 | Active | Active | Active | Active
COC(=O)Cc1ccc(O)c(Cl)c1 | > 50 | > 50 | > 50 | – | – | – | –
